Screening results (PubChem)
This excerpt belongs to a sample that is enriched for hits.
TLR9-MyD88 inh – inhibitors of TLR9-MyD88 association in cells, primary screen, cell-based, CHO, BLA complementation, fluorescence | Toll-like receptor 9 (Homo sapiens) + Myeloid differentiation primary response protein … | CCF4 FRET ratio | inhibition, % at 4.98 µM | actives 0.21% (n = 340,000) | AID 504734, 2011;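 active = inhibition above the mean over all tested compounds plus 3 SD, cut at about 21% in these data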;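 note: 0% = DMSO only wells and 100% = clavulanate BLA inhibitor control wells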
NOD2 RIPK2 PPI – NOD2-RIPK2 binding disruptors in cells, primary screen, fluorescence, CHO cells, BLA complementation. CCF4 ratio. inhibition, % at 4.98 µM. actives 0.38% (n = 360,000); in the data active = inhibition above about 21%;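 note: 0% = vehicle only and 100% = reference blocker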
TLR4-MyD88 BLA – inhibitors of TLR4-MyD88 association in cells, primary screen, cell-based, HeLa CL3-4, BLA complementation, FRET ratio; Toll-like receptor 4 (Homo sapiens) + Myeloid differentiation primary response protein …; HeLa CL3-4 TLR4/MyD88 BLA complementation; inhibition, % at 8.4 µM; actives 0.18% (n = 200,000); in the data active = inhibition above about 25%;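 note: 0% = vehicle and 100% = reference inhibitor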
Target sequence (O00206 whole entry, looked up): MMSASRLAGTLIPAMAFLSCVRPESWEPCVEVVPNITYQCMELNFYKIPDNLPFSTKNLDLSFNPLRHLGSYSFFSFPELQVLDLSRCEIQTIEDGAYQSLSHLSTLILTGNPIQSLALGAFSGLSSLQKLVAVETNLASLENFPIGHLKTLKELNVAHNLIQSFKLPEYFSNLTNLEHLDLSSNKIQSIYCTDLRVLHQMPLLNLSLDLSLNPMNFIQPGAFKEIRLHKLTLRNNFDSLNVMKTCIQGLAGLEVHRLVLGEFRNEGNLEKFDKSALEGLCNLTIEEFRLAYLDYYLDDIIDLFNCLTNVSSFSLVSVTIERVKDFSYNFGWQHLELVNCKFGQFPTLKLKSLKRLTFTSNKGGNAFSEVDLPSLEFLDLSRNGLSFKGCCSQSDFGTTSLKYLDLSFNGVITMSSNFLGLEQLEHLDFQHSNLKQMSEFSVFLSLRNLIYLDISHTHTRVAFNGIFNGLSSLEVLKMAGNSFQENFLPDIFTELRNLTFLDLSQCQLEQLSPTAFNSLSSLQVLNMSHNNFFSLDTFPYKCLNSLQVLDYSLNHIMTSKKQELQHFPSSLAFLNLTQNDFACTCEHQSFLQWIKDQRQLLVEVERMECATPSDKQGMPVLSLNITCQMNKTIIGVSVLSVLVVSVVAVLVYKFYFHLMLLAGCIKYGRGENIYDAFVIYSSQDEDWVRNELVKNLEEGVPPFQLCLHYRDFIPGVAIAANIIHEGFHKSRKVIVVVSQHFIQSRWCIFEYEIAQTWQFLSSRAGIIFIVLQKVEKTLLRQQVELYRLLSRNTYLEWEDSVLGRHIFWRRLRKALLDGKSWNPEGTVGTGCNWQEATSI
Target sequence (Q99836 whole entry, looked up): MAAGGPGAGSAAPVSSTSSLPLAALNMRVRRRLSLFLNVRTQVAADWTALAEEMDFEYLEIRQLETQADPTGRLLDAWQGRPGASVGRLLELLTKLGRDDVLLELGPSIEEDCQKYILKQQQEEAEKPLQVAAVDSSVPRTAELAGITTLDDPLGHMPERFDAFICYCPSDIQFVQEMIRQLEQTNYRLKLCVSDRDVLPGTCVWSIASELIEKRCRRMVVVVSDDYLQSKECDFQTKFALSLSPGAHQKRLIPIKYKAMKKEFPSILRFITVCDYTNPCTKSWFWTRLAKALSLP
CHOP UPR activ – activators of apoptotic CHOP UPR arm, primary screen, cell-based, CHO-CHOP luciferase reporter, luminescence, uHTS; UPR activation; percent of tunicamycin response over DMSO baseline; activation, % at 10 µM; actives 0.34% (n = 330,000); AID 449763, 2010;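 active = at 10 µM dose, activation of 40% or more, normalized to positive control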;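 note: 100% = tunicamycin at 10 µg/mL and 0% = DMSO alone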
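System: CHO CHOP reporter cells. Amount: 500 cells per well. Buffer or medium: F12 medium, 10% FBS. Compound dosing: one dose, 10 µM in 0.5% DMSO. Incubation: 6 h compound exposure at 37 °C after overnight seeding. Technique: Steady-Glo luciferase luminescence. Benchmarks: tunicamycin and DMSO controls.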
XBP1 UPR activ – activators of adaptive XBP1 UPR arm, primary screen, cell-based, CHO-XBP1 luciferase reporter, luminescence, uHTS. actives 0.33% (n = 330,000). IRE1-XBP1 UPR activation; percent of tunicamycin response, DMSO as zero. activation, % at 20 µM. AID 463104, 2010;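 active = versus positive control, 20 µM dose yields 30% or more activation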;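 note: 100% = tunicamycin at 10 µg/mL and 0% = DMSO only wells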
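Material: CHO cell line with stable XBP1 luciferase reporter; buffer or medium: F12 medium containing 10% fetal bovine serum; compound: single point, 20 µM final compound, 1% DMSO; incubation: 6 h treatment, 37 °C; measured by: glow luminescence from Steady-Glo reagent; evaluation: activation, % of tunicamycin; control set: tunicamycin high, DMSO low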
CHOP inhibitor – inhibitors of CHOP promoter induction, primary screen, cell-based, unfolded protein response, luciferase reporter; CHO-K1 CHOP-promoter luciferase, tunicamycin-induced, 15-18 h; inhibition, % at 10 µM; actives 3.8% (n = 220,000);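 active = compounds that reduced the stress-induced luciferase reporter signal by more than about 70% of percent inhibition, limit read from the data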;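 note: 0% = tunicamycin plus vehicle and 100% = wells without tunicamycin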
NOD2-RIPK2 conf – NOD2-RIPK2 binding disruptors, retest, confirmation, fluorescence, CHO cells, BLA complementation, triplicate; shares compounds with NOD2 RIPK2 PPI; CCF4 FRET; inhibition, % at 4.98 µM; actives 70% (n = 1,200); AID 624370, 2012;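 active = mean inhibition across replicates above a set limit taken from the earlier primary screen, cut at about 21% in these data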;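 note: 0% = DMSO-only wells and the high end = clavulanate BLA-blocked wells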
BLA counter – counter-screen for NOD2-RIPK2 interaction inhibitors: BLA reporter; actives 57% (n = 1,200); AID 624371; CHO BLA reporter, CCF4 FRET ratio, counterscreen; shares compounds with NOD2 RIPK2 PPI; inhibition, % at 4.98 µM;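 active = mean inhibition above the low-control mean inhibition plus three low-control SD, cut at about 11% in these data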;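 note: 0% = DMSO only wells and 100% = clavulanate high control wells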
The depositor's hits bear a star; / = not tested or not shown.

SMILES | TLR9-MyD88 inh | NOD2 RIPK2 PPI | TLR4-MyD88 BLA | CHOP UPR activ | XBP1 UPR activ | CHOP inhibitor | NOD2-RIPK2 conf | BLA counter
COc1cccc(Nc2ncnc3ccccc23)c1 | 2 | -2 | -2 | 4 | -2 | 7 | / | /
CCOc1ccc(-c2cc(N)n(S(=O)(=O)c3cccc4nsnc34)n2)cc1 | -1 | 22* | / | 0 | 0 | 32 | -5 | -5
O=C(O)c1cccc(-c2ccc(/C=N/Nc3ccc([N+](=O)[O-])cc3)o2)c1 | 19 | 28* | / | 1 | 1 | -10 | 30* | 32*
Cc1ccccc1N1CCN(C(=O)c2ccccc2NC(=O)C2CC=CCC2C(=O)O)CC1 (centres undefined) | 2 | 5 | -4 | 2 | 5 | 28 | / | /
CCOC(=O)C1=C(C)Nc2sc(C(=O)c3ccc(C)cc3)c(N)c2C1c1ccc(C(=O)OC)cc1 (centres undefined) | 18 | 42* | 14 | 2 | -1 | 16 | 9 | 17*
COc1ccc(C(C(=O)NC2CCCCC2)n2c(=O)c(-c3cc4ccccc4[nH]3)nc3ccccc32)cc1 (centres undefined) | / | 44* | / | / | / | / | 41* | 65*
Nc1nonc1-c1nc2ccccc2n1Cc1ccc(Cl)cc1 | 5 | -2 | 16 | 0 | 4 | 6 | / | /
COc1ccc(Nc2oc(COc3ccc(Cl)cc3)nc2C#N)cc1 | 8 | 2 | -14 | 2 | 1 | 28 | / | /
Cn1cc(S(=O)(=O)N2CCc3ccccc32)cc1C(=O)NC(C)(C)C | 0 | 1 | / | 1 | -2 | / | / | /
CCc1ccc(C(=O)Cn2ncc(Cl)c(Cl)c2=O)cc1 | 19 | 34* | 12 | 37 | 0 | 3 | 40* | 9
CCN(CC)c1ccc2c(C)cc(=O)oc2c1 | -19 | -8 | / | 0 | 3 | / | / | /
Cn1c(=O)oc2cc(S(=O)(=O)CCC(=O)Nc3ccccc3)ccc21 | 0 | -5 | / | 0 | -3 | / | / | /
Cc1ccc(C2CC(c3ccc(Cl)cc3)=NNC2=O)cc1 (centres undefined) | -1 | -1 | 2 | -2 | 0 | 56 | / | /
CCOc1ccc(CNC(=O)C2CCN(c3nnc(C)c4c(C)n(-c5ccc(C)cc5)nc34)CC2)cc1 | 7 | 36* | / | 4 | 5 | / | 48* | 19*
CCCCCNC(=O)C(c1cc2ccccc2o1)n1c(=O)c(-c2cc3ccccc3[nH]2)nc2ccccc21 (centres undefined) | / | 48* | / | / | / | / | 43* | 66*
Cn1c(-c2ccc(C(C)(C)C)cc2)n[nH]c1=S | -3 | 1 | -11 | 1 | 0 | -11 | / | /
Cc1ccc2c(c1)C(=O)C(=O)N2CC1COc2ccccc2O1 (centres undefined) | 6 | 24* | / | 1 | 13 | / | 12 | -5
COc1ccc(CCNc2ccc(C(CC(N)=O)NC(=O)Cc3cccc4ccccc34)cc2[N+](=O)[O-])cc1 (centres undefined) | -6 | 1 | / | 1 | -5 | 63 | / | /
C=C1C(=O)[C@]23C[C@H]1CCC2[C@]1(C)CCC[C@@](C)(C(=O)O)C1C[C@@H]3O (some centres undefined) | / | 22* | / | / | / | / | 33* | 2
